Values after ≈ are worked out from the molar mass of the structure shown. Values joined by “and” are separate entries in the source; they are usually repeats but may differ in a detail not shown here. Equal values may be shown once. Read-outs that look alike come from different tables or passages of the source.
Tests used:
[1] = molecular target: T1, ADC β-lactamase (Acinetobacter baumannii, UniProt Q6DRA1); conditions: obtained previously by same methodology; cited from earlier work
[2] = molecular target: T1, ADC β-lactamase; assay: Ki in direct competition assays with ADC; assay type: biochemical
[3] = molecular target: T1, ADC β-lactamase; assay: ESI-MS of intact ADC incubated with inhibitors; conditions: 14 μM ADC, 15 min, inhibitor: enzyme 20:1; error ± 3 amu
Outline: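 ADC-7 was expressed in E. coli BL21(DE3) from pET24a(+) with 0.2 mM IPTG at 37 °C for 4 hr. It was purified by preparative isoelectric focusing and gel-filtration FPLC. Incubations were run with and without test compound, then quenched with 0.1% TFA, desalted on C18 and kept on ice. Samples were diluted to 10 μM in 50% acetonitrile/0.1% TFA, nanospray-infused at 0.5 μl/min for 2 min on a Q-TOF, and spectra were deconvoluted.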

[4] = system: E. coli DH10B blaADC; conditions: E. coli DH10B harboring blaADC; previous data; cited from earlier work

Row | Compound | Ki [1] [µM] | Ki [2] [µM] | Species observed in deconvoluted spectra [3] | Δ difference from β-lactamase molecular weight [3] | MIC [4] [µg/mL]
1 | O=C(O)[C@H]1/C(=C/CO)O[C@@H]2CC(=O)N21 [Clavulanate] | 4280 |  |  |  | 
2 | C[C@@H](O)[C@H]1C(=O)N2C(C(=O)O)=C(S[C@@H]3CN[C@H](CNS(N)(=O)=O)C3)[C@H](C)[C@H]12 [Doripenem] |  | 12.2 ± 0.4 | 41,058 amu and 41,015 amu | 420 amu and 377 amu | 
3 | C[C@@H](O)[C@H]1C(=O)N2C(C(=O)O)=C(S[C@@H]3CN[C@H](C(=O)Nc4cccc(C(=O)O)c4)C3)[C@H](C)[C@H]12 [Ertapenem] |  | 5.8 ± 0.2 | 41,069 amu and 41,112 amu | 431 amu and 474 amu | 0.06 (≈ 0.126 µM)
4 | C[C@@H](O)[C@H]1C(=O)N2C(C(=O)O)=C(SCCN=CN)C[C@H]12 [Imipenem] |  | 1.3 ± 0.1 | 40,936 amu and 40,893 amu | 298 amu and 255 amu | 
5 | C[C@@H](O)[C@H]1C(=O)N2C(C(=O)O)=C(S[C@@H]3CN[C@H](C(=O)N(C)C)C3)[C@H](C)[C@H]12 [Meropenem] |  | 19 ± 2 | 41,021 amu and 40,979 amu | 383 amu and 341 amu | 0.06 (≈ 0.156 µM)
6 | CC1(C)[C@H](C(=O)O)N2C(=O)C[C@H]2S1(=O)=O [Sulbactam] | 109 ± 3 |  |  |  | 
7 | C[C@]1(Cn2ccnn2)[C@H](C(=O)O)N2C(=O)C[C@H]2S1(=O)=O [Tazobactam] | 91 ± 21 |  |  |  | 
